Results taken from PubChem BioAssay AID624362 (Broad Institute, 2012).
Calls of active or inactive are those of the source.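 How the source made its calls: active means compounds cutting cell ATP signal whose AC50 is at most twice their top valid dose; inconclusive means flat curve with 30 to 70% signal loss, or poor fit; inactive means the rest.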

system: MALME3 melanoma viability, CellTiter-Glo ATP luminescence, 24 h; experiment: cytotoxicity in MALME3 melanoma cells – cell-based, CellTiter-Glo luminescence, dry powder, set 3, orthogonal assay for MITF inhibitor project, dose response (AID 624362)
Summary of the method: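 Material: MALME3 melanoma cell line | Buffer or medium: Phenol-red-free IMDM supplemented with 10% FBS | Incubation: Compound exposure at 37 °C, cells plated one day earlier | Technique: CellTiter-Glo luminescence measuring cellular ATP | Read-out: Cell viability inferred from cellular ATP level | Controls: Parthenolide at 27 µM as positive control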

Compound	AC50
O=C1C=C(NS(=O)(=O)c2ccccc2)C(=O)c2ccccc21	11.6 µM
O=C1C=C(NS(=O)(=O)c2ccc(Br)cc2)C(=O)c2ccccc21	14.3 µM
NC1=C(NS(=O)(=O)c2ccccc2)C(=O)c2ccccc2C1=O	15 µM
O=C1C(NS(=O)(=O)c2ccccc2)=C(c2ccccc2)C(=O)c2ccccc21	> 70 µM (inactive)
O=C1C=C(NS(=O)(=O)c2cccs2)C(=O)c2ccccc21	15.3 µM
NC1=C(NS(=O)(=O)c2cccs2)C(=O)c2ccccc2C1=O	16.8 µM
COC1=C(Nc2ccccc2)C(=O)c2ccccc2C1=O	7.46 µM
COC1=C(NS(=O)(=O)c2cccs2)C(=O)c2ccccc2C1=O	23.4 µM
NC1=C(NS(=O)(=O)c2ccc(Br)s2)C(=O)c2ccccc2C1=O	> 70 µM (inactive)
COC1=C(NS(=O)(=O)c2ccc(Br)cc2)C(=O)c2ccccc2C1=O	14.7 µM
O=C1C=C(Nc2ccccc2)C(=O)c2ccccc21	2.89 µM
O=C1C(Nc2ccccc2)=C(c2ccccc2)C(=O)c2ccccc21	36 µM
